Consider two molecules from paper PMC4743058 (Genes & Development, 2016).

Where a SMILES comes first, the peptide text is derived from it. The star is where a group is joined. Cbz = O=C(OCc1ccccc1)*

One assay deals with Lj-p53. The experiment in a line: Lj-p53 degradation in p53/Mdm2 double-knockout cells. Type of assay: cell-based. As to conditions: 4 h before harvest, Western blot, lane 4.
A further assay relates to Hs-p53. As to the kind of experiment: Hs-p53 degradation in p53/Mdm2 double-knockout cells. Type of assay: cell-based, human; expressed in mouse embryonic fibroblasts. As to conditions: 4 h before harvest, Western blot.
A further assay concerns Hs-p53–HDM2^Nterm. As to the kind of experiment: In vitro pull-down of Hs-p53 by HDM2Nterm in presence of inhibitor. Type of assay: binding, human. As to conditions: in vitro translated proteins, inhibitor 30 min, Fig. 7A lanes 1–3.
The test system of a further assay is Hs-p53–Lj-Mdm2^Nterm. As to the kind of experiment: In vitro pull-down of Hs-p53 by Lj-Mdm2Nterm in presence of inhibitor. The assay is classed as binding, human p53; lamprey (Lethenteron japonicum) Mdm2. As to conditions: in vitro translated proteins, inhibitor 30 min, Fig. 7A lanes 4–6.
The next assay deals with Lj-p53–Lj-Mdm2^Nterm. The experiment in a line: In vitro pull-down of Lj-p53 by Lj-Mdm2Nterm in presence of inhibitor. Type of assay: binding, lamprey (Lethenteron japonicum). As to conditions: Fig. 7A. The essentials: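 Anti-HA antibody (1 µg per 10 µL Protein G beads, 1 h in PBST–3% BSA) captured in vitro translated HA-tagged Mdm2 N-terminal bait (30 min, rotating). Test compound was added at the required concentrations for 30 min, with DMSO as control. In vitro translated Flag-Lj-p53 was then added for 1 h. Beads were washed, and eluates were heated 5 min at 95°C, run on SDS-PAGE and immunoblotted with HRP anti-Flag.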

On to `CC(C)C[C@@H](C=O)NC(=O)[C@H](CC(C)C)NC(=O)[C@H](CC(C)C)NC(=O)OCc1ccccc1` [MG132] (Cbz-Leu-Leu-Leu-aldehyde), for which the “block of Lj-Mdm2-mediated Lj-p53 reduction by proteasome inhibitor” value in the assay with Lj-p53 is listed as “partially blocked”. Further, the “block of Lj-Mdm2-mediated Hs-p53 degradation by proteasome inhibitor” value in the assay with Hs-p53 is listed as “only partially blocked”.

Regarding Nutlin, in the assay with Hs-p53–HDM2^Nterm, the “block of binding of Hs-p53 to HDM2Nterm” value is reported as “could block the binding of Hs-p53 to HDM2^Nterm”. In addition, the “block of binding of Hs-p53 to Lj-Mdm2Nterm” value with Hs-p53–Lj-Mdm2^Nterm is “not by Nutlin”. Moreover, the “block of binding of Lj-p53 to Lj-Mdm2Nterm” value in the assay with Lj-p53–Lj-Mdm2^Nterm (in vitro translated proteins, inhibitor 30 min) is listed as “not by Nutlin”. The “interaction with the p53-binding pocket in Lj-Mdm2Nterm” value with Lj-p53–Lj-Mdm2^Nterm (inferred from pull-down) is reported as “interacts poorly, if at all”.
